The text below walks through data of ChEMBL document CHEMBL2331408, “Discovery and structure-activity relationships of pyrrolone antimalarials” (J Med Chem, 2013).

The nature of series [1]: Partition coefficient, log D of the compound at pH 7.4 by HPLC analysis. It counts as physicochemical. The note with it: octanol/water. In short, it runs like this:
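LogD at pH 7.4 measured with a chromatographic gLogD technique.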

Series [2] is described as follows: Drug metabolism in mouse liver microsomes assessed as mono-oxygenation at 1 uM by LC/MS analysis. It counts as ADME, Microsome.
Series [3] is described as follows: (§1) Intrinsic clearance in mouse liver microsomes at 1 uM by LC/MS analysis. It counts as ADME, Microsome. The note with it: liver microsomes, read-out: CLH. In short, it runs like this:
(§2)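 Mouse hepatic microsomes; in vitro intrinsic clearance from compound degradation during incubation, expressed as μL/min/mg.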

In a further series the test system is Liver. The description is as §1. It counts as ADME, Microsome. The note with it: microsomes, 1 µM. A digest of the protocol:
as §2

Series [4] can be described thus: Drug metabolism in mouse liver microsomes assessed as bis-oxygenation at 1 uM by LC/MS analysis. It counts as ADME, Microsome.
Series [5] can be described thus: Drug metabolism in mouse liver microsomes assessed as morpholine ring cleavage at 1 uM by LC/MS analysis. It counts as ADME, Microsome.

`CCOC(=O)C1=C(O)/C(=C\c2cc(C)n(-c3ccc(F)cc3)c2C)N=C1C` displayed a logD in series [1] of 2.9. Moreover, the Drug metabolism result in series [2] is given as “Active”. Moreover, the microsomal CLint at 1 µM in series [3] was determined as 94 µL/min/mg.

As to `CCOC(=O)C1=C(C)N/C(=C/c2cc(C)n(-c3cc(OC)c(OC)c(OO)c3)c2C)C1=O`, in series [1], the logD came to 2.6. Also, in series [3], the microsomal CLint at 1 µM was determined as 63 µL/min/mg.

As to `CCOC(=O)C1=C(C)N/C(=C/c2cc(C)n(-c3cccc(OC)c3)c2C)C1=O`, the logD in series [1] turned out to be 2.9. In addition, the “Microsomal intrinsic clearance (CLint)” value with Liver came out at 150 µL/min/mg.

For the compound `CCOC(=O)C1=C(C)N/C(=C/c2cc(C)n(-c3ccc(SC(F)(F)F)cc3)c2C)C1=O`, the Drug metabolism entry in series [2] is listed as “Active”. Moreover, the “Microsomal intrinsic clearance (CLint)” value in the series on Liver was determined as 76 µL/min/mg.

In the case of `CCOC(=O)C1=C(C)N/C(=C/c2cc(C)n(-c3ccc(S(=O)(=O)C(F)(F)F)cc3)c2C)C1=O`, in the series with Liver, the “Microsomal intrinsic clearance (CLint)” value was found to be 58 µL/min/mg.

As for `CCOC(=O)C1=C(C)N/C(=C/c2cc(C)n(-c3ccc(SC)cc3)c2C)C1=O`, in series [2], the Drug metabolism entry is “Active”. The “Microsomal intrinsic clearance (CLint)” value with Liver amounted to 66 µL/min/mg.

Consider `CCOC(=O)C1=C(C)N/C(=C/c2cc(C)n(-c3ccncc3)c2C)C1=O`, for which the logD in series [1] stood at 3.2. Moreover, the Drug metabolism entry in series [4] and in series [2] was “Active” in each case. In the series on Liver, the “Microsomal intrinsic clearance (CLint)” value amounted to 61 µL/min/mg.

Regarding `CCOC(=O)C1=C(C)N/C(=C/c2cc(C)n(-c3cccnc3)c2C)C1=O`, in series [1], the logD was 2.1. Besides, the “Microsomal intrinsic clearance (CLint)” value with Liver is 82 µL/min/mg.

Turning to `CCOC(=O)C1=C(C)N/C(=C/c2cc(C)n(-c3ccc(N4CCOCC4)cc3)c2C)C1=O`, in series [1], the logD is 3.3. Also, in series [5], the Drug metabolism result was “Active”. For the same compound, in the series with Liver, the “Microsomal intrinsic clearance (CLint)” value worked out at 31 µL/min/mg.

Take `CCOC(=O)C1=C(C)N/C(=C/c2cc(C)n(Cc3ccc(C(F)(F)F)cc3)c2C)C1=O`: in the series on Liver, the “Microsomal intrinsic clearance (CLint)” value is 100 µL/min/mg.

`CCOC(=O)C1=C(C)N/C(=C/c2cc(C)n(-c3ccc(CN4CCCCC4)cc3)c2C)C1=O` displayed a logD in series [1] of 8.5. In addition, in the series on Liver, the “Microsomal intrinsic clearance (CLint)” value was found to be 60 µL/min/mg.

`CCOC(=O)C1=C(C)N/C(=C/c2cc(C)n(-c3ccc(CN4CCOCC4)cc3)c2C)C1=O` came in with a log distribution coefficient (logD) in series [1] of 6.7. The “Microsomal intrinsic clearance (CLint)” value in the series on Liver was 56 µL/min/mg.

Turning to `CCOC(=O)C1=C(C)N/C(=C/c2cc(C)n(-c3ccc(CN(C)C)cc3)c2C)C1=O`, the logD in series [1] stood at 8.3. Further, the “Microsomal intrinsic clearance (CLint)” value in the series with Liver came to 31 µL/min/mg.

As to `CCOC(=O)C1=C(C)N/C(=C/c2ccn(-c3ccccc3C(F)(F)F)c2)C1=O`, the “Microsomal intrinsic clearance (CLint)” value with Liver was determined as 160 µL/min/mg.
